Compound activity deposited in PubChem by The Scripps Research Institute Molecular Screening Center.
Most compounds without a hit are left out; they make up all but 1.9% or so of the library.
PP1 counter = blocks human PP1-alpha phosphatase, a PP5 counter-screen; P62136; purified PP1alpha, OMFP fluorescence; inhibition, % at 6.7 µM; 320,000 tested, 0.9% active; AID 2235;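 active = inhibition above the mean inhibition of all tested compounds plus 3 SD, computed separately for each screening campaign, cut at about 15% in these data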
Target sequence (P62136 whole entry, looked up): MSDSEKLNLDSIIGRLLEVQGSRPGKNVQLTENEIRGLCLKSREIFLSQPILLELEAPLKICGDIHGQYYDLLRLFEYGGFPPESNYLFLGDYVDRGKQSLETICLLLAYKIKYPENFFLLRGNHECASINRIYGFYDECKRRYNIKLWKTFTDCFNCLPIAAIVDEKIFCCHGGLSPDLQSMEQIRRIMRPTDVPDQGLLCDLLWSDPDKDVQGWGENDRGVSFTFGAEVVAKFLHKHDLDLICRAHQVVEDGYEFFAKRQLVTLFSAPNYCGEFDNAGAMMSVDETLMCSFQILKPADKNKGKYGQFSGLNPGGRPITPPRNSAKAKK
EBNA-1 inhibitor = blocks EBNA-1 binding to DNA | EBNA-1 DNA binding, fluorescence polarization | inhibition, % at 14.8 µM | 300,000 tested, 0.34% active | AID 1950; in the data active = inhibition above about 28%
ZTA counter = ZTA (EBV) inhibition in EBNA-1 counter-screen | inhibition, % at 11 µM | ZTA-DNA binding, fluorescence polarization | P03206 | 320,000 tested, 0.15% active; in the data active = inhibition above about 33%
core dimer inh = blocks dimerization of HCV core protein | TR-FRET GST/Flag-core106 dimerization, 1536-well | inhibition, % at 5 µM | 300,000 tested, 0.33% active | AID 1899;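 active = inhibition above the mean of all tested compounds plus 3 SD, set per screening campaign, cut at about 45% in these data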
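Assay system – GST-tagged and Flag-tagged HCV core protein residues 1-106 · Quantity – core106 proteins, GST 13.5 nM and Flag 17 nM · Benchmarks – unlabelled core106 and no-GST-core106 wells · Read-out basis – percent inhibition of core106 dimerization signal · Detection – time-resolved FRET, ex 340 nm, em 617 and 671 nm · Schedule – 4 h at 22.5 °C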
HCV NS3 hel inh = HCV NS3 helicase inhibition. NS3 helicase DNA unwinding, Cy5 molecular beacon fluorescence. inhibition, % at 10.9 µM. 290,000 tested, 0.56% active;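 active = inhibition above the mean of all tested compounds plus 3 SD, set per campaign, cut at about 35% in these data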;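 note: 0% = DMSO wells and 100% = thioflavine S control wells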
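Material: hepatitis C virus NS3 helicase domain fragment enzyme; measured by: Cy5 fluorescence, 0 and 60 min reads; control set: DMSO and thioflavine S; incubation: 60 min unwinding reaction at 25 °C after ATP addition; read-out basis: % inhibition from 60/0 min fluorescence ratio, DMSO 0%, thioflavine S 100%; repeats: singlicate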
PP1 confirm = confirmation of human PP1 phosphatase inhibitors; inhibition, % at 6.7 µM; shares compounds with PP1 counter; purified PP1alpha, OMFP substrate fluorescence; 1,900 tested, 52% active;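 active = mean PP1 inhibition above a set limit taken from the earlier primary screen, cut at about 15% in these data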
PP5 inh counter = counter-screen for PP1 inhibitors: human PP5 phosphatase inhibition | AID 2360 | 1,900 tested, 4% active | purified PP5c, OMFP fluorescence | shares compounds with PP1 counter | inhibition, % at 6.7 µM;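 active = mean PP5 inhibition over triplicate wells above about 9.5% taken from the earlier PP1 screen, limit read from the data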
An asterisk follows results filed as active; . = no result shown.

SMILES	PP1 counter	EBNA-1 inhibitor	ZTA counter	core dimer inh	HCV NS3 hel inh	PP1 confirm	PP5 inh counter
CCOc1cc(C#N)ccc1OCC(=O)N1CCN(C(=O)c2cccs2)CC1	-2	.	2	.	.	.	.
COc1cc([N+](=O)[O-])cc(/C=N/NC(=O)C(O)(c2ccccc2)c2ccccc2)c1O	20*	2	-7	-11	22	14	-3
O=C(NN1CCOCC1)c1ccc(F)cc1	20*	0	-1	12	4	-6	-6
Cc1ccccc1-c1cc(C(=O)O)nn1CC1CC(c2cccc([N+](=O)[O-])c2)=NO1 (stereo not given)	8	2	-3	4	.	.	.
COc1ccc(Cc2nnc(NC(=O)c3ccc(C)cc3)s2)cc1OC	11	3	16	4	2	.	.
Cc1cccc(N2CCN(C(=O)c3ccc4c(c3)NC(=O)C(CSCc3cccc(F)c3)N4)CC2)c1C (stereo not given)	23*	-5	-10	-4	14	29*	-2
COc1ccc(C2NC(=O)c3ccccc3O2)cc1 (stereo not given)	-5	7	15	12	-4	.	.
C[n+]1c(/C=C/c2ccc(O)cc2)ccc2ccccc21	6	10	-17	-8	-10	.	.
O=C(Nc1ccc(N2CCCCCC2)cc1)c1cccc(S(=O)(=O)N2CCOCC2)c1	1	.	-6	.	.	.	.
O=C(CSCC(=O)N1CCN(c2ccccc2)CC1)Nc1nc(-c2ccc(Cl)s2)cs1	27*	7	-3	2	-5	5	0
CNc1cc(CSC)nc(SCc2ccc(Cl)c(Cl)c2)n1	25*	2	-13	0	2	10	3
O=C(C1=C[C@@H](c2csc3ccccc23)C[C@@H](OCc2ccc(CO)cc2)O1)N1CCN(Cc2ccccc2)CC1	9	6	1	24	-20	.	.
O=C(Nc1ccc2oc(-c3ccccc3Cl)nc2c1)c1ncn[nH]1	19*	-13	-3	8	9	3	-6
CCCCCCN(C(=O)CCCCCN1C(=O)NC(c2ccc(-c3ccccc3)cc2)C(C(=O)OCc2ccccc2)=C1C)C(C)C(=O)NCCCC (stereo not given)	25*	-1	4	13	17	23*	4
COc1ccc(C2C(C(=O)c3ccc(C)o3)=C(O)C(=O)N2Cc2cccnc2)cc1OC (stereo not given)	-2	6	18	-1	-3	.	.
COC(=O)c1ccc(CNCC(O)COc2ccc(-c3ccccc3)cc2)cc1 (stereo not given)	8	0	12	4	-64	.	.
NC(=O)CC(NC(=O)Cc1cccc2ccccc12)c1ccc(N2CCc3ccccc3C2)c([N+](=O)[O-])c1 (stereo not given)	18*	-4	8	12	.	17*	-1
CCN1CCN(Cc2ccc(NC(=O)c3cc(NC(=O)C4=NN(c5ccccc5)C(=O)C4)cc(OC)c3)cc2C(F)(F)F)CC1	18*	-10	-4	-10	.	-6	-2
Cc1nc(N2N=C(c3ccc(Cl)cc3)CC2c2ccco2)sc1C(=O)N(C)C (stereo not given)	1	2	-3	10	6	.	.
CN(CC1CCCO1)S(=O)(=O)c1ccc(C(=O)Nc2ccccc2F)cc1 (stereo not given)	-2	9	14	10	-7	.	.
CCn1c(SCC(=O)Nc2oc(-c3ccccc3)c(-c3ccccc3)c2C#N)nnc1-c1ccco1	18*	14	0	36	6	10	-1
